Measurements from ChEMBL document CHEMBL4765301, “Discovery of novel TNNI3K inhibitor suppresses pyroptosis and apoptosis in murine myocardial infarction injury” (Eur J Med Chem, 2020).
Activity calls are given as the source filed them. The rule behind the calls is not given here.

Key:
H9c2 [1] = test: Inhibition of OGD-induced apoptosis in rat H9c2 cells assessed as necrotic cells at 0.5 uM incubated for 24 hrs by annexinV-FITC and PI staining based flow cytometry analysis (reference value: 2.45 %); format: functional
[2] = biological target: T1, Serine/threonine-protein kinase TNNI3K (Rattus norvegicus) (UniProt Q7TQP6); test: Inhibition of TNNI3K in rat H9c2 cells assessed as reduction in p38 phosphorylation at 0.5 to 1 uM by Western blot analysis; format: cell-based; conditions: dose 0.5-1 µM
T1 sequence (whole entry): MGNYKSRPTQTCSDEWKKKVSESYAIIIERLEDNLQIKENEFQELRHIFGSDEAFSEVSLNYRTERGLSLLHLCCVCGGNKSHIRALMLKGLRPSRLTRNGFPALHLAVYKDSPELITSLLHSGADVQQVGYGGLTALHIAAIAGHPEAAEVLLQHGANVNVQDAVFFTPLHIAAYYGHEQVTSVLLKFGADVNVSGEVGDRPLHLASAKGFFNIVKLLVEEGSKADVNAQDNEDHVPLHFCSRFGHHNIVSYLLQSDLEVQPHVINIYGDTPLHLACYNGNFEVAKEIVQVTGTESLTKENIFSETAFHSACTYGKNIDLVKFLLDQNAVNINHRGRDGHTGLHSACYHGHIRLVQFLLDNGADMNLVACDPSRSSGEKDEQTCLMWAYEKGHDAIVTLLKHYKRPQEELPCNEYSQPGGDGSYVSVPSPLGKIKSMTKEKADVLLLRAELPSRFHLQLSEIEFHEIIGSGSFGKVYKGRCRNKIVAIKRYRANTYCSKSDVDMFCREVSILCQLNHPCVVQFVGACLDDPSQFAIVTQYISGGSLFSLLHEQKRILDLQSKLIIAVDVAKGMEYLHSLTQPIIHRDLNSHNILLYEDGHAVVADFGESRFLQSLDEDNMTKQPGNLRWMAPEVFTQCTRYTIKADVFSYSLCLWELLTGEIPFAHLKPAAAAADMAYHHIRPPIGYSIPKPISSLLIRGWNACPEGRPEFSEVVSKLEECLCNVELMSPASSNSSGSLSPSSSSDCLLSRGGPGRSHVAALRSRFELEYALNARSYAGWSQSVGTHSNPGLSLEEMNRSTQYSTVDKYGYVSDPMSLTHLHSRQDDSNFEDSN
Summary of the method: (§1)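 H9c2 cells under OGD were treated with saline or 0.5 or 1.0 µM inhibitor. Cells were trypsinised, washed in cold PBS, lysed in RIPA with sonication and centrifuged 30 min. Total protein was quantified and separated by SDS-PAGE, then transferred to PVDF. Blots were probed with primary and secondary antibodies and detected by ECL.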

H9c2 [3] = test: Inhibition of OGD-induced apoptosis in rat H9c2 cells assessed as viable cells at 1 uM incubated for 24 hrs by annexinV-FITC and PI staining based flow cytometry analysis (reference value: 85 %); format: functional
[4] = biological target: Vascular endothelial growth factor receptor 2 (Homo sapiens) (UniProt P35968); test: Inhibition of recombinant human KDR (790 to end residues) assessed as residual activity at 1 uM using myelin basic protein as substrate incubated for 40 mins by [gamma-33P]-ATP scintillation counting based radiometry assay relative to control
Vascular endothelial growth factor receptor 2 (Homo sapiens), sequence (P35968 whole entry): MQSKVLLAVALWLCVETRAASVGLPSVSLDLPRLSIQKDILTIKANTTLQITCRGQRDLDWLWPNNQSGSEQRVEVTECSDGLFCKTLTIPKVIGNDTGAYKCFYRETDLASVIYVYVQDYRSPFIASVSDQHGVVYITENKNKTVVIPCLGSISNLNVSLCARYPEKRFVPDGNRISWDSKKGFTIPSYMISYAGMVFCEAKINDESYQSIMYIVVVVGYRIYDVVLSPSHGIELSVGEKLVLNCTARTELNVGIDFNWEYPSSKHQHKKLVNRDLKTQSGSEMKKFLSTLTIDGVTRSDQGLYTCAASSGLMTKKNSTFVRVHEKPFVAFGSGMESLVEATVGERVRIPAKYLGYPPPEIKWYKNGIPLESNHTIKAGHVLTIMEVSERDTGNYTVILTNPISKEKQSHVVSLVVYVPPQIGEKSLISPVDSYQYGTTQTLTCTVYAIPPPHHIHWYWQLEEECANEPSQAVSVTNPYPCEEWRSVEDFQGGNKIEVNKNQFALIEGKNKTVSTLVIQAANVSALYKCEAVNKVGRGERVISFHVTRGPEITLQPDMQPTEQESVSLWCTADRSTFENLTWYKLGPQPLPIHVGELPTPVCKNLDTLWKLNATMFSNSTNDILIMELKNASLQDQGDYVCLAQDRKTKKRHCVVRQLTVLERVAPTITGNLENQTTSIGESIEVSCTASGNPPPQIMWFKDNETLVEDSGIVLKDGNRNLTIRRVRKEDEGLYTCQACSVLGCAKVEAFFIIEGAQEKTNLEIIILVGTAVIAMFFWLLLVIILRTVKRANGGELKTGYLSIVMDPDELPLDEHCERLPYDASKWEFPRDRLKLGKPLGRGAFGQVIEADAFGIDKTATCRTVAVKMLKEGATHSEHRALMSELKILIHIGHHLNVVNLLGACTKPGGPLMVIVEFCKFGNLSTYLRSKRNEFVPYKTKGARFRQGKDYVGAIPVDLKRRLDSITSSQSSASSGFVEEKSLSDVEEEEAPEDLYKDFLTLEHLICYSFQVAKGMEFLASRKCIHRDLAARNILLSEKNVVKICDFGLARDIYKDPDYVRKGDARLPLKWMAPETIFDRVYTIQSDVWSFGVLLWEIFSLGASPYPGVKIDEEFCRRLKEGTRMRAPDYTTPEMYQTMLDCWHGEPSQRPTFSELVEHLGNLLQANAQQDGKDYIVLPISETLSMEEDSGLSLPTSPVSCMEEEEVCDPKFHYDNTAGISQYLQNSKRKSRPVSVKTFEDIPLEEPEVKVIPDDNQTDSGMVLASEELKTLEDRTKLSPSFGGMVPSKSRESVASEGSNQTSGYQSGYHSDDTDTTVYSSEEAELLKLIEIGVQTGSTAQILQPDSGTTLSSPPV

[5] = Toxicity in C57BL/6 mouse assessed as effect on morphology of main organs at 25 mg/kg, ip administered for 28 days and observed on day 28 by H and E staining based fluorescence microscopy; format: organism-based; conditions: in vivo, 672 h, time 28 day
Summary of the method: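 Main organs of MI-model C57BL/6 mice, given 25 mg/kg ip every two days or sham-operated, examined by H&E staining of tissue sections for morphology.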

H9c2 [6] = test: Cytoprotective activity against OGD-induced cell death in rat H9c2 cells assessed as cell viability at 1 uM incubated for 24 hrs by MTT assay (reference value: 42.08 to 49.11 %); format: functional; conditions: read-out: Activity
Mus musculus [7] = test: Cardioprotective activity in C57BL/6 mouse model of myocardial infarction assessed as reduction in collagen deposition at 25 mg/kg, ip administered for 28 days and measured on day 28 by […] staining based fluorescence microscopy; format: functional, organism-based; conditions: time 28.0 day
Summary of the method: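 Male C57BL/6 mice (5-6 weeks); MI by permanent LAD ligation under ip ketamine (100mg/kg)/xylazine (10mg/kg) with ventilation; sham group operated without LAD occlusion. Post-MI mice randomised to sham, normal saline or inhibitor groups (n=4); 25 mg/kg given ip every two days. Hearts assessed after 28 days: TTC staining (infarct yellow-white, viable red), Masson's trichrome (blue collagen) and H&E.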

H9c2 [8] = test: Inhibition of OGD-induced apoptosis in rat H9c2 cells assessed as early apoptotic cells at 1 uM incubated for 24 hrs by annexinV-FITC and PI staining based flow cytometry analysis (reference value: 3.53 %); format: functional
Mus musculus [9] = test: In vivo inhibition of TNNI3K in C57BL/6 mouse assessed as p38 phosphorylation at 25 mg/kg, ip administered for 28 days and measured on day 28 by immunohistochemical staining based fluorescence microscopy; format: functional, organism-based; conditions: time 28.0 day
Summary of the method: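 Male C57BL/6 mice (5-6 weeks) with LAD-ligation MI; sham, saline or 25 mg/kg ip every two days, n=4, 28 days. Heart sections given EDTA (pH 8.0) or citrate (pH 6.0) microwave antigen retrieval, then primary antibody 30-40 min at 37°C. Detection by HRP polymer secondary with DAB (IHC) or fluorescent secondary (IF). Positive cells were quantified.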

H9c2 [10] = test: Inhibition of OGD-induced apoptosis in rat H9c2 cells assessed as reduction in NLRP3 level at 0.5 to 1 uM by immunofluorescence staining based fluorescence microscopy; format: functional, cell-based; conditions: dose 0.5-1 µM
Summary of the method: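 In OGD-exposed H9c2 cells treated with 0.5 or 1.0 µM inhibitor, intracellular distribution and co-localisation of caspase-1 and NLRP3 were assessed by immunofluorescence microscopy.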

H9c2 [11] = test: Inhibition of JNK phosphorylation in rat H9c2 cells at 0.5 to 1 uM by Western blot analysis; format: cell-based; conditions: dose 0.5-1 µM; summary of the method: as §1
H9c2 [12] = test: Cytoprotective activity against OGD-induced cell death in rat H9c2 cells assessed as cell viability at 10 uM incubated for 24 hrs by MTT assay (reference value: 42.08 to 49.11 %); format: functional; conditions: read-out: Activity

CN(C)CCCN1CCc2c(sc3ncnc(Nc4ccc(N(C)C)c(NC(=O)c5ccco5)c4)c23)C1
inhibition at 0.5 µM (H9c2 [1]): 2.24% | inhibition [2]: Active | inhibition at 1 µM (H9c2 [3]): 90.7% | Activity [4]: 80% | Activity [5]: Non-Toxic | viability at 1 µM (H9c2 [6]): 73.8% | Activity (Mus musculus [7]): Active | inhibition at 1 µM (H9c2 [8]): 3.17% | inhibition (Mus musculus [9]): Active | inhibition (H9c2 [10]): Active | inhibition (H9c2 [11]): inactive | viability at 10 µM (H9c2 [12]): 89%
